Assay outcomes (PubChem)
SENP8 block-1: human SENP8 protease inhibitors, primary screen, biochemical, fluorescence, Nedd8 protein substrate, uHTS | AID 602440, 2012 | inhibition, % at 20 µM | Sentrin-specific protease 8 (Homo sapiens), Q96LD8 | recombinant SENP8 | 0.64% of 360,000 active; in the data active = inhibition mostly above about 40%, no sharp cut-off; inactive = mostly below about 27%
Target sequence (Q96LD8 whole entry, looked up): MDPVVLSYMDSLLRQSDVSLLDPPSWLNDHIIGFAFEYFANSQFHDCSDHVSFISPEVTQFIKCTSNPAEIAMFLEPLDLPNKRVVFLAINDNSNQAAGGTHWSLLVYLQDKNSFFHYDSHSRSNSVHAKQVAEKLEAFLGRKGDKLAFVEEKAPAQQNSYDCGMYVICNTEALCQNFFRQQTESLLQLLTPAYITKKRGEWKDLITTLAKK
SENP6 inh: SENP6 protease inhibitors, primary screen, biochemical, luminescence, uHTS | Sentrin-specific protease 6 (Homo sapiens), Q9GZR1 | Recombinant SENP6 catalytic domain, aminoluciferin luminescence | inhibition, % at 10 µM | 1.8% of 330,000 active;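 active = inhibition above about 50% at the single tested dose, limit read from the data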;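 note: plate controls were DMSO wells with enzyme for no effect and DMSO wells lacking enzyme for full effect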
SENP8 block-2: SENP8 protease inhibitors, primary screen, biochemical, luminescence. inhibition, % at 10 µM. 1.2% of 330,000 active. purified SENP8, Z-RLRGG-aminoluciferin cleavage; in the data active = inhibition above about 50%
Platelet DG rel: inhibitors of platelet dense granule secretion, primary screen, cell-based, MLPCN, human platelets | human platelet-rich plasma, SFLLRN dense granule ATP release, luminescence | inhibition, %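 (compounds screened at 7.5 µM in platelet-rich plasma)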 | 0.22% of 300,000 active;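 active = mean replicate score, as percent of positive control, at or above 50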
SENP1 FRET inh: human SENP1 catalytic domain inhibitors, primary screen, biochemical, FRET, uHTS. recombinant SENP1 catalytic domain, CyPet-SUMO1-YPet FRET cleavage. AID 624204, 2012. inhibition, % at 10 µM. 0.21% of 360,000 active. Sentrin-specific protease 1 (Homo sapiens), Q9P0U3;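 active = inhibition at least 30% at 10 µM, raw YFP signal under a set limit, fluorescence ratio 0.5 to 1.5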;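 note: 0% = enzyme with DMSO and 100% = no enzyme wells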
Target sequence (Q9P0U3 419-644 limits assumed): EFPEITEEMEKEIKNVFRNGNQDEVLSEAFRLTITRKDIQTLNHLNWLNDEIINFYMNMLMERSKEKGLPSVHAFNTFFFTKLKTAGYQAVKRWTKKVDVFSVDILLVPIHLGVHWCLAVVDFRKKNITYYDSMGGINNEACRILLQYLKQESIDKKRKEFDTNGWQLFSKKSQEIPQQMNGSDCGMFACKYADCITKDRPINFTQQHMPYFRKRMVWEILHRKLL
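Material – human SENP1 catalytic domain · Input – SENP1 enzyme, 20 pM final · Compound dosing – single concentration of 10 µM compound, 0.5% DMSO final · Timing – enzyme reaction for 50 min at room temperature, dark · Measured by – FRET fluorescence in CFP and YFP emission channels · Control set – no-enzyme wells low, DMSO-plus-enzyme wells high control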
SENP7 block: SENP7 protease inhibitors, primary screen, biochemical, luminescence, uHTS; recombinant SENP7, Z-RLRGG-aminoluciferin luminescence, 40 min; inhibition, % at 5 µM; 1.5% of 330,000 active;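 active = inhibition above about 50% at the single test dose, limit read from the data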;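 note: plate controls were DMSO with enzyme for no effect and no enzyme buffer wells for full effect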
SENP8 inh conf: human SENP8 protease inhibitors, confirmation, biochemical, Nedd8 protein substrate, single concentration. shares compounds with SENP8 block-1. purified SENP8, Nedd8-AMC/pro-Nedd8 cleavage fluorescence, 30 min. inhibition, % at 25 µM. 15% of 1,400 active. AID 624319, 2012; in the data active = inhibition mostly above about 39%, no sharp cut-off; inactive = mostly below about 34%
Numbers without * were called inactive; ? = inconclusive; nt = no result given. A selection: hits, their analogues and other compounds. The true share with any hit is near 2.6%.

SMILES	SENP8 block-1	SENP6 inh	SENP8 block-2	Platelet DG rel	SENP1 FRET inh	SENP7 block	SENP8 inh conf
CCNc1ccc(C(=O)OCC(=O)NC(C)c2ccccc2)cc1[N+](=O)[O-] (stereo not given)	40*	-6	-7	6	12	-2	4
CCOc1ccc(NC(=O)N2CCC(NC(=O)C(Cc3cccc(F)c3)NC(C)=O)CC2)cc1 (stereo not given)	12	-1	-3	3	0	2	nt
COc1ccc(NC(=O)[C@@H](NC(=O)N2C[C@H]3C[C@@H](C2)c2cccc(=O)n2C3)C(C)C)cc1OC	45*	4	4	-1	0	-4	10
O=C(NCCO)C(=O)NCC(c1cccs1)S(=O)(=O)c1ccc(F)cc1 (stereo not given)	17	nt	nt	nt	2	nt	nt
CC(C)[C@H](NC(=O)N1c2ccccc2NC(=O)[C@@H]1C(C)C)C(=O)N[C@H](Cc1ccccc1)C(=O)O	40*	0	1	1	4	-9	0
CC(C)C[C@H](NC(=O)N1c2ccccc2NC(=O)[C@@H]1C(C)C)C(=O)N1CCC[C@@H]1C(=O)O	56*	-21	-20	0	2	-16	8
CCN(CC)C(c1ccc(F)cc1)c1nnnn1CC1CCCO1 (stereo not given)	45*	-1	7	-23	2	0	-13
O=C(NCc1ccc2c(c1)OCO2)c1ccc(CN2CCc3ccccc3C2)cc1	42*	-17	0	-12	0	5	13
CCOc1ccc2nc(N3C(=O)CNC3=S)sc2c1	1	39	20	-4	1	26	nt
CCCCc1nc(SCC(=O)Nc2nnc(CCCC)s2)n[nH]1	4	-5	-4	1	-1	1	nt
COc1ccc(Br)cc1C1CC(=O)N2CN(C)CSC2=C1C#N (stereo not given)	65*	-2	1	-1	-19	16	1
Cc1nnc(N/N=C/c2cccc(C(F)(F)F)c2)n1N	49*	3	2	0	2	4	22
CCC(=O)Nc1ccccc1Nc1cc(C#N)c(C#N)cc1[N+](=O)[O-]	42*	-19	0	4	-2	2	18
COc1cc(CNn2nnnc2N)ccc1OCc1c(Cl)cccc1Cl	44*	1	6	3	1	3	20
CN(C)CCN(C(=O)c1ccc(N2C(=O)CCC2=O)cc1)c1nc2cc3c(cc2s1)OCO3	59*	-5	4	5	2	6	48*
S=C(Nc1ccccc1)Nc1ccccn1	11	nt	nt	nt	2	nt	nt
COc1ccc(CCN2C(=O)CC(NCCc3ccc(S(N)(=O)=O)cc3)C2=O)cc1OC (stereo not given)	40*	-2	-2	3	1	-2	21
CCOc1ccc(S(=O)(=O)N2CCC(C(=O)NCC3CCCO3)CC2)cc1 (stereo not given)	0	-4	1	17	0	1	nt
O=C(O)c1cc(NN=Nc2cccc(S(=O)(=O)O)c2)cc([N+](=O)[O-])c1	20	-12	-5	3	0	-9	nt
Cc1noc(C)c1S(=O)(=O)N1CCC(C(=O)NCCN2CCC(C)CC2)CC1	41*	-15	-1	2	1	-2	12
CC(Nc1ccc(S(=O)(=O)N2CCN(C)CC2)cc1[N+](=O)[O-])c1ccccc1 (stereo not given)	13	0	8	nt	0	6	nt
CC(C)=CCc1c(O)cc2c(c1O)C(=O)CC(c1ccccc1)O2 (stereo not given)	42*	-14	-11	1	2	6	14
COC(=O)Nc1ccc(Cc2ccncc2)cc1	12	8	-2	3	3	0	nt
O=C(Cc1ccc(OCc2ccccc2)cc1)NCc1ccc2c(c1)OCO2	7	nt	nt	nt	1	nt	nt
COC(=O)c1cnc(Nc2cccc(C(F)(F)F)c2)c([N+](=O)[O-])c1	33*	1	0	7	3	2	16
SMILES	SENP8 block-1	SENP6 inh	SENP8 block-2	Platelet DG rel	SENP1 FRET inh	SENP7 block	SENP8 inh conf
O=C(Cc1ccccc1F)Nc1cccc2cccnc12	7	-15	-5	-2	1	2	nt
Cc1[nH][nH]c(=O)c1C(c1ccc(-c2cccc(Cl)c2)o1)c1c(C)[nH][nH]c1=O	79*	43	20	4	-2	10	85*
COC(=O)CCCC1=CC2=CC(=O)C(C)(OC(=O)c3cccs3)C(=O)C2=CN1CCc1ccccn1 (stereo not given)	40*	8	-5	-2	-29	-8	60*
Cc1cc(CN2CCCCC2)oc1C(=O)O	10	-17	-1	-3	-1	-1	nt
COc1ccc(NC(=O)c2c(F)c(F)c(F)c(F)c2F)cc1Cl	17	-10	4	-6	0	5	nt
COc1cc2cc(CN(CCO)S(=O)(=O)c3ccccc3Cl)c(=O)[nH]c2cc1OC	-270	-1	3	?	7	-1	nt
CC1=[N+](C)N(c2ccccc2)C(=O)C1N=C/C=C/c1ccccc1 (stereo not given)	42*	-21	-11	2	-1	-7	5
CC(=O)Nc1nc(C(=O)Nc2c(C)n[nH]c2C)cs1	11	4	3	7	3	-3	nt
Cc1ccc(NC(=O)Cn2cccc2)c(Br)c1	13	-14	-1	2	1	10	nt
CCC(C)C(NC(N)=O)C(=O)Nc1ccc(OCc2ccccc2)cc1 (stereo not given)	49*	0	2	5	4	8	20
CCOc1cc(C(=O)N(CC)CC(=O)Nc2c(F)cccc2F)ccc1OCC(=O)N1CCOCC1	14	-8	-3	nt	0	5	nt
O=C(O)C1CC(c2ccc(F)cc2)=NO1 (stereo not given)	11	-20	-6	-4	-1	6	nt
C=C(C)Cn1c(C)cc(C)c(S(=O)(=O)c2ccc(C)cc2)c1=O	6	-1	-6	1	2	3	nt
COc1ccc(Nc2nc(=O)c3cc([N+](=O)[O-])ccc3s2)cc1	55*	nt	nt	3	-1	nt	22
O=C(Nc1ncn[nH]1)c1cc(S(=O)(=O)Nc2cccc(C(F)(F)F)c2)ccc1Cl	-1	-2	-1	11	0	7	nt
O=S1(=O)NC2c3ccccc3CC2O1 (stereo not given)	46*	15	-3	0	0	13	57*
